Screening data from PubChem.
In the library only some 2.9% were active in any assay of this set; here they are far more common.
5HT1E ag: 5-HT1E receptor agonists, primary screen, cell-based, HTS. CHO 5-HT1E Ga15 NFAT-bla reporter, FRET; 0% DMSO wells, 100% control agonist wells. actives 0.69% (n = 65,000). AID 574, 2007. 5-hydroxytryptamine receptor 1E (Homo sapiens), P28566. activation, % at 6 µM;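 active = activation above a set limit, the screen-wide mean activation plus 3 SD, cut at about 8.5% in these data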;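 also: 100% = positive control agonist at 1 µM giving full maximal response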
Target sequence (P28566 whole entry, looked up): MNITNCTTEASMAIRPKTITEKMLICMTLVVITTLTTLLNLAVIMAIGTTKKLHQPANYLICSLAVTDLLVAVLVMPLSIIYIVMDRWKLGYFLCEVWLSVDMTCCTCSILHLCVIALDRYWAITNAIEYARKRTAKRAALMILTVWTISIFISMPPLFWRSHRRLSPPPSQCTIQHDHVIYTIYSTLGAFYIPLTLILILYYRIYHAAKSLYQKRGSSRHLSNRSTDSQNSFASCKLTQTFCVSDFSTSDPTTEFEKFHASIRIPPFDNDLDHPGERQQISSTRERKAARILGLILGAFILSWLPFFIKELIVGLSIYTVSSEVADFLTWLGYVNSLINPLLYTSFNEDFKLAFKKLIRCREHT
SK-BR-3 tox 24h: SK-BR-3 proliferation inhibitors, primary screen, cell-based, human, 24 h. AID 847, 2007. actives 0.47% (n = 41,000). viability, % at 10 µM. SK-BR-3 viability, CellTiter-Glo ATP luminescence; stronger effect = lower value;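 active = viability at or below the median of all test compounds minus 3 SD, in both replicates if run twice, cut at about 45% in these data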;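 also: 100% = median untreated cell wells and 0% = median positive control drug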
5-HT1A blocker: human 5-HT1a receptor antagonists, primary screen, cell-based, CHO, Ga15 NFAT-bla reporter. actives 0.68% (n = 62,000). CHO 5-HT1a Ga15 NFAT-bla reporter, antagonist mode. inhibition, % at 10 µM. 5-hydroxytryptamine receptor 1A (Homo sapiens), P08908;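 active = inhibition above the mean of all tested compounds plus 3 SD, cut at about 43% in these data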;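 also: receptor stimulated by 5-CT agonist at 100 nM near EC80; beta-lactamase reporter measured by ratiometric fluorescence of a cleavable substrate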
HEK293 NFkB inh: inhibitors of PMA/ionomycin-induced NF-kB reporter, primary screen, antigen receptor NF-kB inhibitor project, cell-based, HEK-293 luciferase reporter, luminescence. HEK-293 NF-kB luciferase reporter. inhibition, % at 3 µM. actives 0.21% (n = 62,000). AID 465, 2006;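 active = inhibition above the mean of all tested compounds plus 3 SD, cut at about 40% in these data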;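 also: 0% = stimulated DMSO wells and 100% = 10 µM reference inhibitor 5653914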
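System – HEK-293 cells with stable firefly luciferase reporter driven by four HIV NF-kB elements · Doses – one dose, 3 µM · Schedule – 1 h compound pre-incubation, 16 h PMA/ionomycin at 37 °C · Technique – luminescence from luciferase substrate reagent · Measure – percent inhibition normalized per plate to DMSO and reference-inhibitor controls · Replicates – tested once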
HTR1A agonist: human 5-HT1a receptor agonists, primary screen, cell-based, CHO, Ga15 NFAT-bla reporter; CHO 5-HT1a Ga15 NFAT-bla reporter, FRET ratio; 0% basal, 100% maximal reference agonist; 5-hydroxytryptamine receptor 1A (Homo sapiens), P08908; activation, % at 10 µM; actives 0.56% (n = 65,000);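 active = activation above the screen-wide mean activation plus 3 SD, cut at about 19% in these data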;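 also: 0% = DMSO wells and 100% = 5-CT at EC100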
5HT1E antag: 5-HT1E receptor antagonists, primary screen, cell-based, HTS | 5-hydroxytryptamine receptor 1E (Homo sapiens), P28566 | CHO 5-HT1E Ga15 NFAT-bla reporter, FRET, antagonist | inhibition, % at 6 µM | actives 0.99% (n = 65,000) | AID 571, 2007;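 active = inhibition above a set limit, the mean inhibition across every tested compound plus 3 SD, cut at about 29% in these data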;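 also: signal is the 460 over 535 nm emission ratio of beta-lactamase substrate; 0% = agonist plus DMSO wells and 100% = wells without agonist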
Starred values were filed as active, the others as inactive.

Screening CCn1ncc(C2=NOC(C(=O)NCc3ccc(Cl)cc3)C2)c1C (stereo not drawn) returned 5HT1E ag -1, 5-HT1A blocker 42, HEK293 NFkB inh 21, HTR1A agonist -5 and 5HT1E antag 58*.
`Cc1nn(-c2ccccc2)c(Cl)c1C(=O)N1CCN(c2ncnc3c2cnn3-c2ccccc2)CC1` gave 5HT1E ag -1, 5-HT1A blocker 63*, HEK293 NFkB inh 0, HTR1A agonist 0 and 5HT1E antag 56*.
Screening Oc1c(CN2CCCCC2)cc(COCc2ccccc2)c2cccnc12 returned 5HT1E ag 2, 5-HT1A blocker 30, HEK293 NFkB inh 32, HTR1A agonist -2 and 5HT1E antag 48*.
CC(=O)N1CCc2ccc(C(=O)CN3CCN(c4cccc(C)c4C)CC3)cc21 was read as 5HT1E ag 46*, 5-HT1A blocker -1, HEK293 NFkB inh 12, HTR1A agonist 10 and 5HT1E antag 0.
CCOC(=O)C1CCCN(C(=O)c2cnn3c(C(F)(F)F)cc(-c4ccccc4)nc23)C1 (stereo not drawn) was read as 5HT1E ag 0, SK-BR-3 tox 24h 74, 5-HT1A blocker 38, HEK293 NFkB inh 7, HTR1A agonist 0 and 5HT1E antag 7.
Screening CCN(CCNC(=O)Nc1ccc(Cl)cc1)c1ccccc1 returned 5HT1E ag -1, 5-HT1A blocker 18, HEK293 NFkB inh 11, HTR1A agonist -5 and 5HT1E antag 14.
Screening O=S1(=O)C=C(Sc2nnc(-c3ccccc3)o2)c2ccccc21 returned 5HT1E ag -2, SK-BR-3 tox 24h 1.4*, 5-HT1A blocker 104*, HEK293 NFkB inh 12, HTR1A agonist -5 and 5HT1E antag 106*.
For COc1cc(CNc2ccc(N3CCOCC3)c(C(=O)O)c2)ccc1OCC(N)=O the results were 5HT1E ag 34*, SK-BR-3 tox 24h 94, 5-HT1A blocker -1, HEK293 NFkB inh 9, HTR1A agonist -2 and 5HT1E antag -1.
For C=CCSc1nc(N)c2c(C)c(C)sc2n1 the results were 5HT1E ag 0, SK-BR-3 tox 24h 105, 5-HT1A blocker -5, HEK293 NFkB inh 9, HTR1A agonist 49* and 5HT1E antag 4.
Screening Cc1nc(NC2=NCN(Cc3cccnc3)CN2)nc2c(C)cccc12 returned 5HT1E ag -1, SK-BR-3 tox 24h 86, 5-HT1A blocker 5, HEK293 NFkB inh 15, HTR1A agonist -1 and 5HT1E antag 10.
`CS(=O)(=O)N(CC(=O)NCCC1=CCCCC1)c1ccc2c(c1)OCO2` gave 5HT1E ag -1, SK-BR-3 tox 24h 84, 5-HT1A blocker 2, HEK293 NFkB inh 10, HTR1A agonist -2 and 5HT1E antag 11.
For Cc1nn2c(C(F)(F)F)cc(-c3ccc(Cl)cc3)nc2c1C(=O)N1CCOCC1 the results were 5HT1E ag 38*, 5-HT1A blocker -7, HEK293 NFkB inh 7, HTR1A agonist -4 and 5HT1E antag -7.
`O=C(CN1CCCC1=O)NC1(C(F)(F)F)NC(=O)N(Cc2ccccc2)C1=O` (stereo not drawn) gave 5HT1E ag -2, SK-BR-3 tox 24h 95, 5-HT1A blocker 10, HEK293 NFkB inh -7, HTR1A agonist -2 and 5HT1E antag 13.
Screening COc1cccc(-c2cc(C(F)(F)F)nc(NCc3ccco3)n2)c1 returned 5HT1E ag -1, SK-BR-3 tox 24h 96, 5-HT1A blocker 47*, HEK293 NFkB inh 14, HTR1A agonist -1 and 5HT1E antag 9.
Screening Nc1nonc1-c1nc2ccccc2n1CC(=O)N1CCCCC1 returned 5HT1E ag 0, 5-HT1A blocker 7, HEK293 NFkB inh 12, HTR1A agonist 0 and 5HT1E antag 5.
`O=C(CCNS(=O)(=O)c1cccc2nonc12)NCc1cccs1` gave 5HT1E ag 1, SK-BR-3 tox 24h 98, 5-HT1A blocker 4, HEK293 NFkB inh 2, HTR1A agonist -1 and 5HT1E antag -2.
`CCN(CCCNC(=O)CN(C)S(=O)(=O)c1cccc2nsnc12)c1ccccc1` gave 5HT1E ag 0, SK-BR-3 tox 24h 73, 5-HT1A blocker -1, HEK293 NFkB inh 19, HTR1A agonist -1 and 5HT1E antag 14.
For Cc1ccccc1OCCCN1CCCC1 the results were 5HT1E ag 1, 5-HT1A blocker -9, HEK293 NFkB inh 1, HTR1A agonist -3 and 5HT1E antag 0.
`COc1ccc(NC(=O)C(NS(=O)(=O)c2ccc3c(c2)CCCN3C(C)=O)C(C)C)c(OC)c1` (stereo not drawn) gave 5HT1E ag 17*, SK-BR-3 tox 24h 81, 5-HT1A blocker -5, HEK293 NFkB inh -9, HTR1A agonist -4 and 5HT1E antag -9.
Screening COc1cccc(OCc2nc3c4cnn(-c5ccccc5)c4ncn3n2)c1 returned 5HT1E ag 0, SK-BR-3 tox 24h 115, 5-HT1A blocker 0, HEK293 NFkB inh 19, HTR1A agonist 24* and 5HT1E antag 2.
CC(=O)c1cccc(NC(=O)c2nccnc2C(=O)O)c1 was read as 5HT1E ag -1, 5-HT1A blocker -14, HEK293 NFkB inh 7, HTR1A agonist 109* and 5HT1E antag 5.
Screening COC(=O)CC(=O)Cc1nc(N)nc(Nc2ccc(C)c(C)c2)n1 returned 5HT1E ag 52*, SK-BR-3 tox 24h 76, HTR1A agonist -3 and 5HT1E antag 4.
For Cc1cccc(NC(=O)CSc2nnc(-c3ccc(S(=O)(=O)N4CCOCC4)cc3)n2C)c1 the results were 5HT1E ag 0, SK-BR-3 tox 24h 90, 5-HT1A blocker 8, HEK293 NFkB inh 4, HTR1A agonist 0 and 5HT1E antag -5.
For Oc1ccc(COCc2ccccc2)c2cccnc12 the results were 5HT1E ag 0, SK-BR-3 tox 24h 49, 5-HT1A blocker 12, HEK293 NFkB inh 7, HTR1A agonist -2 and 5HT1E antag 47*.
`c1ccc(-c2nc3nonc3nc2-c2ccccc2)cc1` gave 5HT1E ag -1, SK-BR-3 tox 24h 50, 5-HT1A blocker 33, HEK293 NFkB inh 24, HTR1A agonist -3 and 5HT1E antag 16.
Screening COc1cc(C)c(N)cc1C(C)C returned 5HT1E ag 23*, SK-BR-3 tox 24h 91, 5-HT1A blocker -5, HEK293 NFkB inh 5, HTR1A agonist 1 and 5HT1E antag -5.
